# According to ChEMBL document CHEMBL4406821, “Novel dual inhibitors targeting CDK4 and VEGFR2 synergistically suppressed cancer progression and angiogenesis” (Eur J Med Chem, 2019):
# Active and inactive are the calls of the source. The calls are words filed in the database; no cut-off is given here.
# How the values were obtained:
# [1] = target: T1, Vascular endothelial growth factor receptor 2 (Homo sapiens, UniProt P35968); experiment: Inhibition of recombinant human VEGFR2 (790 to end residues) using myelin ba as substrate at 1 uM incubated for 40 mins by [gamma-33P]-ATP based radiometric assay relative to control
# Summary of the method: (§1)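 Kinase panel profiling at 1 μM performed by Eurofins KinaseProfiler; percent inhibition reported as mean of two independent experiments.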
# HeLa [2] = experiment: Antiproliferative activity against human HeLa cells assessed as reduction in cell viability measured after 72 hrs by CCK8 assay; format: functional, cell-based
# Summary of the method: (§2)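 Cells were seeded at 3×10³ cells/well and exposed to a range of concentrations or vehicle for 72 h. Viability was read by CCK-8 at 450 nm, with DMSO as blank and five replicates per sample. IC50 was calculated from the dose-response.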
# T47D [3] = experiment: Antiproliferative activity against human T47D cells assessed as reduction in cell viability measured after 72 hrs by CCK8 assay; format: functional, cell-based; summary of the method: as §2
# SiHa = experiment: Antiproliferative activity against human SiHa cells assessed as reduction in cell viability measured after 72 hrs by CCK8 assay; format: functional, cell-based; summary of the method: as §2
# MDA-MB-231 [4] = experiment: Antiproliferative activity against human MDA-MB-231 cells assessed as reduction in cell viability measured after 72 hrs by CCK8 assay; format: functional, cell-based; conditions: MDA-MB-231, 72 h; summary of the method: as §2
# HUVEC [5] = experiment: Antiproliferative activity against HUVEC cells assessed as reduction in cell viability measured after 72 hrs by CCK8 assay; format: functional, cell-based; conditions: Homo sapiens; summary of the method: as §2
# HUVEC [6] = experiment: Antiangiogenic activity against HUVEC cells assessed as reduction in tube formation at 20 to 40 nM incubated for 6 hrs by light microscopy; format: functional, cell-based; conditions: Homo sapiens
# Summary of the method: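 HUVECs, 4×10⁴ cells/well, were seeded on Matrigel that had been solidified at 37°C for 30 min. Cells were treated with compound or vehicle at 37°C for 6 h. Three random fields were counted and photographed under a light microscope.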
# HeLa [7] = experiment: Inhibition of colony formation in human HeLa cells at 40 to 80 nM incubated for 5 days by crystal violet staining based light microscopy; format: functional, cell-based
# Summary of the method: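 4 × 10^3 cells per well were cultured with graded concentrations for 5 days. Cells were then fixed with 20% methanol, stained with 0.5% crystal violet and photographed by light microscopy.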
# MDA-MB-231 [8] = experiment: Induction of cell cycle arrest in human MDA-MB-231 cells assessed as accumulation in G2/M phase at 20 to 40 nM incubated for 36 hrs by propidium iodide staining based flow cytometry; format: functional
# Summary of the method: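 Cells were treated with graded concentrations for 36 h, then fixed overnight in 70% ice-cold ethanol at 4°C and resuspended in PBS. Staining used 50 µg/ml PI plus 5 µg/ml RNase at 37°C for 30 min. DNA content was analysed by FACS to give G0/G1, S and G2/M fractions.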
# [9] = Cmax in Sprague-Dawley rat at 10 mg/kg, po by HPLC-MS analysis; format: ADME, organism-based; set-up: dose 10 mg/kg, route oral; conditions: in vivo
# Summary of the method: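 Rats fitted with jugular vein catheters for serial blood sampling. Compound dissolved in saline with 5% (v/v) DMSO and given as a single 10 mg/kg dose iv or po after an overnight fast, n = 5 per group. Plasma isolated at once and measured by HPLC with tandem MS detection. Parameters derived by noncompartmental fitting.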
# [10] = target: T1, Vascular endothelial growth factor receptor 2; experiment: Inhibition of recombinant human VEGFR2 (790 to end residues) using myelin ba as substrate incubated for 40 mins by [gamma-33P]-ATP based radiometric assay
# [11] = target: ALK tyrosine kinase receptor (Homo sapiens) (UniProt Q9UM73); experiment: Inhibition of recombinant human ALK (1058 to end residues) at 1 uM using KKKSPGEYVNIEF as substrate incubated for 40 mins in presence of [gamma-33P]-ATP by scintillation counting method relative to control; summary of the method: as §1
# [12] = target: Serine/threonine-protein kinase A-Raf (Homo sapiens) (UniProt P10398); experiment: Inhibition of recombinant human A-Raf (273 to end residues) at 1 uM using myelin as substrate incubated for 40 mins in presence of [gamma-33P]-ATP by scintillation counting method relative to control; summary of the method: as §1
# [13] = target: Ephrin type-A receptor 5 (Homo sapiens) (UniProt P54756); experiment: Inhibition of recombinant human EPhA5 (655 to 956 residues) at 1 uM using poly(Glu, Tyr) 4:1 as substrate incubated for 40 mins in presence of [gamma-33P]-ATP by scintillation counting method relative to control
# [14] = target: Ephrin type-B receptor 4 (Homo sapiens) (UniProt P54760); experiment: Inhibition of recombinant human EPhB4 (561 to end residues) at 1 uM using poly (Glu, Tyr) 4:1 as substrate incubated for 40 mins in presence of [gamma-33P]-ATP by scintillation counting method relative to control
# [15] = target: Receptor tyrosine-protein kinase erbB-4 (Homo sapiens) (UniProt Q15303); experiment: Inhibition of recombinant human ERBB4 (706 to 991 residues) at 1 uM using poly (Glu, Tyr) 4:1 as substrate incubated for 40 mins in presence of [gamma-33P]-ATP by scintillation counting method relative to control
# Summary of the method: (§3)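 Tested at a single 1 uM in an outsourced commercial kinase-profiling panel, read as percent inhibition. Each value is the mean of two independent experiments.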
# [16] = target: Leukocyte tyrosine kinase receptor (Homo sapiens) (UniProt P29376); experiment: Inhibition of recombinant human LTK (450 to end residues) at 1 uM using GEEPLYWSFPAKKK as substrate incubated for 40 mins in presence of [gamma-33P]-ATP by scintillation counting method relative to control; summary of the method: as §3
# [17] = target: RAC-gamma serine/threonine-protein kinase (Homo sapiens) (UniProt Q9Y243); experiment: Inhibition of recombinant human PKBgamma (117 to end residues) at 1 uM using GRPRTSSFAEGKK as substrate incubated for 40 mins in presence of [gamma-33P]-ATP by scintillation counting method relative to control
# [18] = target: Protein kinase C alpha type (Homo sapiens) (UniProt P17252); experiment: Inhibition of recombinant human full length PKCalpha at 1 uM using histone H1 as substrate incubated for 40 mins in presence of [gamma-33P]-ATP by scintillation counting method relative to control
# [19] = target: Serine/threonine-protein kinase 32A (Homo sapiens) (UniProt Q8WU08); experiment: Inhibition of recombinant human full length STK32A at 1 uM using casein as substrate incubated for 40 mins in presence of [gamma-33P]-ATP by scintillation counting method relative to control
# Summary of the method: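 Single-point inhibition at 1 uM measured in a commercial kinase profiling panel (KinaseProfiler); each value is the mean of two independent experiments.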
# [20] = tested on: Angiopoietin-1 receptor (Homo sapiens), Q02763 [R849W]; experiment: Inhibition of recombinant human TIE2 R849W mutant (771 to end residues) at 1 uM using EFPIYDFLPAKKK as substrate incubated for 40 mins in presence of [gamma-33P]-ATP by scintillation counting method relative to control
# T47D [21] = experiment: Induction of apoptosis in human T47D cells assessed as decrease in Bcl2 expression at 20 to 40 nM incubated for 48 hrs by Western blot analysis; format: functional, cell-based
# Summary of the method: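 Cancer cells were exposed to graded concentrations for 48 h, washed three times in PBS and lysed in RIPA buffer. Immunoblots were probed with anti-Rb, anti-phospho-Rb, anti-Ki67 and anti-Bcl-2, each at 1:1000. β-actin served as loading control.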
# T1 sequence (P35968 whole entry): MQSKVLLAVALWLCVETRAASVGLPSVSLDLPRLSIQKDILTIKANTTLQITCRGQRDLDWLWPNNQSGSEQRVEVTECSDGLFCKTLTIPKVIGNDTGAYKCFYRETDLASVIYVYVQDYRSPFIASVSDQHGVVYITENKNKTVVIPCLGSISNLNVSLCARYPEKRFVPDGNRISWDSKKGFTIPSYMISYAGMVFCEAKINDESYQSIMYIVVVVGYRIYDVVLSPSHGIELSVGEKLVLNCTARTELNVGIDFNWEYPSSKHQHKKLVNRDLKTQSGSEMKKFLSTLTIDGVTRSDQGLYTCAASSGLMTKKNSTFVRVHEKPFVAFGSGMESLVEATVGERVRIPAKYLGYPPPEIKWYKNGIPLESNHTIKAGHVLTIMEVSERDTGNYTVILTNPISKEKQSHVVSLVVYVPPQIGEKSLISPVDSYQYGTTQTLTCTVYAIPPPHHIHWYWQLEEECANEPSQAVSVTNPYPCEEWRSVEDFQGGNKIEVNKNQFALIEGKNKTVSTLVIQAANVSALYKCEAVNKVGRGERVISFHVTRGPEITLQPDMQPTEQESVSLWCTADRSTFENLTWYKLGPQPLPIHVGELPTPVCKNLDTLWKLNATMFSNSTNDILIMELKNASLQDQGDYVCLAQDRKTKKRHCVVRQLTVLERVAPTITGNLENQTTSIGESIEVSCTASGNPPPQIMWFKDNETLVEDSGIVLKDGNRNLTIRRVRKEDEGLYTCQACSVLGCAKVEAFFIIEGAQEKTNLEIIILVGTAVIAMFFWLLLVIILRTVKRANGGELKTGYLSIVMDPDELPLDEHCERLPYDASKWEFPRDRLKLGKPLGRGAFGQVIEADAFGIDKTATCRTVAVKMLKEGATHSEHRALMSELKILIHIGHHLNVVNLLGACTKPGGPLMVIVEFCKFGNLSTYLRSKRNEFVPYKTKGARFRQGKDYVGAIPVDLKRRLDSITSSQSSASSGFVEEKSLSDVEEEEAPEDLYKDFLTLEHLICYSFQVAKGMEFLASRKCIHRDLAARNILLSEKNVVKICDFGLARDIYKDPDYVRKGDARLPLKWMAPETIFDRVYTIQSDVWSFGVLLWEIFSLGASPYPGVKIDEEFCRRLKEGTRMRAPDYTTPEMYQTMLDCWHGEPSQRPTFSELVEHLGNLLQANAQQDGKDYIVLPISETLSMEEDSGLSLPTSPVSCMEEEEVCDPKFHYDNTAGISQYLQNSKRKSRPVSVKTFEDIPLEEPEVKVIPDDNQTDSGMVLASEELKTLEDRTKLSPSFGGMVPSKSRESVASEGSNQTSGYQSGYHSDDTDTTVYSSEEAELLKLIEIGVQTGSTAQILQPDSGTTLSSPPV
# Sequence of Leukocyte tyrosine kinase receptor (Homo sapiens) (P29376 whole entry): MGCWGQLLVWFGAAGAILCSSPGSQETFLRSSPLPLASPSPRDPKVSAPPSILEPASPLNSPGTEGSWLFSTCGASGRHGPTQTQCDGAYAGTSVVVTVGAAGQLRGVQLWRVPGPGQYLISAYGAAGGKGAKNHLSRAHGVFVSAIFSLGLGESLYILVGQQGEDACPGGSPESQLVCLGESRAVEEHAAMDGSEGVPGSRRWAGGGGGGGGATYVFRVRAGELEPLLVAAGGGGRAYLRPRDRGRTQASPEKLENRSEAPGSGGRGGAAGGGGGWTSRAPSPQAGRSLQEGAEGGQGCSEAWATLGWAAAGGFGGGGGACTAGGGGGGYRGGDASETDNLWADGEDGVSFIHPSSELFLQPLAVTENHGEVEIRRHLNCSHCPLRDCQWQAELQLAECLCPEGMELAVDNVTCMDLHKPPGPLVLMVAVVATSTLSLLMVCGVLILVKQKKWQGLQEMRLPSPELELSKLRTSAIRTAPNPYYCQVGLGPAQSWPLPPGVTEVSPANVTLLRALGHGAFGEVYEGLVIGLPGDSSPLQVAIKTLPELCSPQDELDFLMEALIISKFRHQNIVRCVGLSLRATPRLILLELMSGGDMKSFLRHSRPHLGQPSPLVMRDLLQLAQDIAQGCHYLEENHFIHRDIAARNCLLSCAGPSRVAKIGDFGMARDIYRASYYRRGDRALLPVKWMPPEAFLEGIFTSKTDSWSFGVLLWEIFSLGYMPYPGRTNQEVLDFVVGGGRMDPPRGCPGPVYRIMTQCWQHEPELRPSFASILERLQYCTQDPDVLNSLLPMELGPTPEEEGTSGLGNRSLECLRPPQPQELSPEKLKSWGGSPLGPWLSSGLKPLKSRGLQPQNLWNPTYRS
# Sequence of ALK tyrosine kinase receptor (Homo sapiens) (Q9UM73 19-1620 limits assumed): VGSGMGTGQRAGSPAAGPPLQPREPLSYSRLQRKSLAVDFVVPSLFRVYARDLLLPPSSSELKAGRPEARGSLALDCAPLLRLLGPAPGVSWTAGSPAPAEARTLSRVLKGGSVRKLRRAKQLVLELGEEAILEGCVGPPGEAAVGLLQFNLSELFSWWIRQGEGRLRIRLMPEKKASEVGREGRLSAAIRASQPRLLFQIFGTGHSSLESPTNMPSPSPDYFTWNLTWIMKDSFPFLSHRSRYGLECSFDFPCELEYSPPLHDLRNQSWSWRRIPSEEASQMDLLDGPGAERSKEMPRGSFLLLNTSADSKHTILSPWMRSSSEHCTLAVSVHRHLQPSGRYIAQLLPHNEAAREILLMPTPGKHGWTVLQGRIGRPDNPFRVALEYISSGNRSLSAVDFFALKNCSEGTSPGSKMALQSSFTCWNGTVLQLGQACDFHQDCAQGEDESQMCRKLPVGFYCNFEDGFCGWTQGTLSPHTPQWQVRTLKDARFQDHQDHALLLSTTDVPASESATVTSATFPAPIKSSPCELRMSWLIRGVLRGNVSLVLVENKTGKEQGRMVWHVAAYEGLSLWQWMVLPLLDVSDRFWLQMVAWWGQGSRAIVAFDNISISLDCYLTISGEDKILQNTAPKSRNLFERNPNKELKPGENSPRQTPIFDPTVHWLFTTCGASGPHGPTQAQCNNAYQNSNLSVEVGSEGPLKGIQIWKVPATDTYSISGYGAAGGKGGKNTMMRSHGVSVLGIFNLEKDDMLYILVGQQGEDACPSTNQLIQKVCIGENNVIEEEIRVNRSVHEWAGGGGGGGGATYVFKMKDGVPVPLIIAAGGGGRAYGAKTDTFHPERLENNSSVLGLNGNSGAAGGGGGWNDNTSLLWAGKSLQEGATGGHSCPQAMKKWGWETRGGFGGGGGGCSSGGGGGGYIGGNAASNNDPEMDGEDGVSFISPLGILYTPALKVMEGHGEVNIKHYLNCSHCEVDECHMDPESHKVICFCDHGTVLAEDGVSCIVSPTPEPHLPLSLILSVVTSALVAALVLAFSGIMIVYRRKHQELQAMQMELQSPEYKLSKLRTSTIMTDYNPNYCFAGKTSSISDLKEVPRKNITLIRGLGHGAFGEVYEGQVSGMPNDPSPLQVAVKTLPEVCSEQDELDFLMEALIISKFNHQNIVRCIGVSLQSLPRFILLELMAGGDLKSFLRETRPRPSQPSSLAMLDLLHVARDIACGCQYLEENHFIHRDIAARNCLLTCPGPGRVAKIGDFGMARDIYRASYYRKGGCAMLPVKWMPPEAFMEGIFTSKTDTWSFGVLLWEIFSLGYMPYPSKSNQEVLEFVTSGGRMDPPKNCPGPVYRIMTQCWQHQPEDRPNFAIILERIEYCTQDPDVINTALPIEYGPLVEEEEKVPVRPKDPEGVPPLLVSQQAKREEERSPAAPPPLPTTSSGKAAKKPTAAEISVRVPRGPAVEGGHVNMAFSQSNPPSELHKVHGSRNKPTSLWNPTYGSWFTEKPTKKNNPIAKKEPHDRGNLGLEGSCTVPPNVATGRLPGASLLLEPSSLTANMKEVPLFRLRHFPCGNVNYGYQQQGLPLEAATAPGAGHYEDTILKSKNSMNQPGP
# Sequence of Ephrin type-A receptor 5 (Homo sapiens) (P54756 whole entry, the tested form may be a part): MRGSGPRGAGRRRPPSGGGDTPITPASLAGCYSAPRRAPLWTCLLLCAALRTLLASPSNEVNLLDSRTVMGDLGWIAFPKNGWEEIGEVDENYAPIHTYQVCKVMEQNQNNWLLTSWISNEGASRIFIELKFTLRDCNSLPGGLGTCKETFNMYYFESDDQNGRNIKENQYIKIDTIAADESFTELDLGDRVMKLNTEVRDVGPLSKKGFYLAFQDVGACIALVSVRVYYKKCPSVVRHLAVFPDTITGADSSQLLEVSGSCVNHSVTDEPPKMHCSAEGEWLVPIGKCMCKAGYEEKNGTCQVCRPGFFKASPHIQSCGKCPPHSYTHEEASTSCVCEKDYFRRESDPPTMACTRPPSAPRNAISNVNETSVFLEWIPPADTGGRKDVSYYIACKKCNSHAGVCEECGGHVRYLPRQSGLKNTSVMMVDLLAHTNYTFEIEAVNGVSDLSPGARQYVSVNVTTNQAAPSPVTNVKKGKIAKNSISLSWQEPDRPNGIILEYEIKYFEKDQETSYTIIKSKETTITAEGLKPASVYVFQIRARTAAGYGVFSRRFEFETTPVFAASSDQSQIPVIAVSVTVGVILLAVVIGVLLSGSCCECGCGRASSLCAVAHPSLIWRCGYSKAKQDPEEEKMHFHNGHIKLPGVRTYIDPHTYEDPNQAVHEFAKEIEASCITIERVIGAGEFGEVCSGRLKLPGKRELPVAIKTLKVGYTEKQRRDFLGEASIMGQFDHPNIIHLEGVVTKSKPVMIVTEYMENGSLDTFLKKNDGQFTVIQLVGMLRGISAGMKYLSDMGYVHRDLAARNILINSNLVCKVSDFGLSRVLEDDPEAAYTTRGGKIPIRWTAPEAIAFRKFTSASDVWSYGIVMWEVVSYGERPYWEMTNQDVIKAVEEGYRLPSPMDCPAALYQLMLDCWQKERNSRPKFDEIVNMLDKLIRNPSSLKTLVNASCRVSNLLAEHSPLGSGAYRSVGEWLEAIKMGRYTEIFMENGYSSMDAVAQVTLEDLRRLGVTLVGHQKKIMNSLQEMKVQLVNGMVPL
smiles,measurement,setting,value
Cc1ccc(NC(=O)C2(C(=O)Nc3ccc(Nc4ncc(F)c(-c5cc(F)c6nc(C)n(C(C)C)c6c5)n4)cc3)CC2)cc1,inhibition,[1],95%
same,IC50,HeLa [2],71.5 to 72 nM
same,IC50,T47D [3],16 to 16.4 nM
same,IC50,SiHa,50 nM
same,IC50,MDA-MB-231 [4],38 nM
same,IC50,HUVEC [5],36 nM
same,inhibition,HUVEC [6],Active
same,inhibition,HeLa [7],Active
same,Activity,MDA-MB-231 [8],Active
same,Cmax,[9],1000 ng/mL
same,IC50,[10],46 nM
same,inhibition,[11],18%
same,inhibition,[12],19%
same,inhibition,[13],33%
same,inhibition,[14],42%
same,inhibition,[15],0%
same,inhibition,[16],0%
same,inhibition,[17],64%
same,inhibition,[18],70%
same,inhibition,[19],0%
same,inhibition,[20],57%
same,Activity,T47D [21],Active
COc1cc2nccc(Oc3ccc(NC(=O)C4(C(=O)Nc5ccc(F)cc5)CC4)cc3)c2cc1OC [CABOZANTINIB],inhibition,[1],101%
same,IC50,HeLa [2],> 10000 nM
same,IC50,T47D [3],4790 nM
same,IC50,SiHa,7940 nM
same,IC50,MDA-MB-231 [4],5080 nM
same,IC50,HUVEC [5],7670 nM
same,inhibition,HUVEC [6],Active
